IC50 and Activity data for 10 compounds are collected here from ChEMBL document CHEMBL1153005, “Synthesis and biological evaluation of curcumin-like diarylpentanoid analogues for anti-inflammatory, antioxidant and anti-tyrosinase activities” (Eur J Med Chem, 2009).

Each structure is given as a SMILES string. Where only a bound is given, the exact number is not on record here.

Series [1] relates to RAW264.7. Briefly: Antiinflammatory activity in mouse RAW264.7 cells assessed as inhibition of IFN-gamma/LPS-stimulated nitric oxide production after 17 to 20 hrs by Griess assay. The format is functional, cell-based. A digest of the protocol: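 RAW 264.7 cells were grown in DMEM with 10% FBS and 1% penicillin/streptomycin (5% CO₂, 37 °C). At 80–90% confluency they were scraped and seeded at 5 × 10⁴ cells/well. Nitrite was measured by Griess assay, and % NO inhibition was taken relative to the IFN-γ/LPS control. Results are the mean ± S.E.M. of three experiments; IC₅₀ values were computed from these.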

The nature of series [2]: Antioxidant activity assessed as nitric oxide scavenging activity after 60 min by Griess assay. Type of series: functional. A digest of the protocol: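 Sodium nitroprusside (10 mM) was incubated alone or with test compounds (7.81–500) for 60 min under light exposure. Nitrite in the mixture was measured by Griess assay, and % NO scavenging was calculated from OD versus the control. Results are the mean ± S.E.M. of three runs; IC₅₀ values were calculated.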

In series [3] the test system is Radical scavenging activity. Briefly: Antioxidant activity assessed as DPPH free radical scavenging activity after 30 mins. Type of series: functional. In short, it runs like this:
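Compound stocks were made in 100% DMSO and serially diluted from 7.81 to 500. DPPH (1 mg/ml in methanol) was added, and plates were shaken gently and kept in the dark for 30 min. Absorbance was read at 517 nm, and % scavenging was calculated versus the control. Results are the mean ± S.E.M. of three runs; IC₅₀ values were calculated.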

Series [4] addresses T1, Tyrosinase (Homo sapiens, UniProt P14679).
T1 sequence (P14679 whole entry): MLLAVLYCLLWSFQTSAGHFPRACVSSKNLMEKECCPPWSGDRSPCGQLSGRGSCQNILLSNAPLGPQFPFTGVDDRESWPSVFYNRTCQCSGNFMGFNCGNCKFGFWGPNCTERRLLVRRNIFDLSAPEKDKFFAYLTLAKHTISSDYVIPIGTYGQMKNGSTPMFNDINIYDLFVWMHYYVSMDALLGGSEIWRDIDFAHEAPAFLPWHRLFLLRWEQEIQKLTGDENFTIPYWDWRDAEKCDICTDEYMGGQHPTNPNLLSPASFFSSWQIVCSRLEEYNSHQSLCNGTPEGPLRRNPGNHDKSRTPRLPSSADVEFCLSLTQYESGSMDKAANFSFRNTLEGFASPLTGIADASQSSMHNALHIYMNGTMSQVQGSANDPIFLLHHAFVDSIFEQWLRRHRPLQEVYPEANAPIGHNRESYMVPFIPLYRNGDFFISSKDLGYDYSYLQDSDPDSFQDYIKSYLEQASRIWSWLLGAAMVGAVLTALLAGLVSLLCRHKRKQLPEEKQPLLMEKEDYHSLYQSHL
Briefly: Inhibition of tyrosinase.

Series [5] in a line: Cytotoxicity against HEMn cells. Type of series: cell-based. Particulars: human; call rule not given here.
Series [6] deals with RAW264.7. Put plainly: Cytotoxicity against IFN-gamma/LPS-stimulated mouse RAW264.7 cells assessed as cell viability at 25 uM after 17 to 20 hrs by MTT assay. The format is cell-based. Particulars: raw264.7, 25 µM. In short, it runs like this:
(§1)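 RAW 264.7 cells were cultured and seeded as for the NO assay. In the MTT read-out, cells were incubated for 4 h at 37 °C under 5% CO₂. Formazan was dissolved in DMSO and absorbance read at 570 nm. Viability (%) = OD sample / OD control × 100. Results are the mean ± S.E.M. of three experiments.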

Series [7] deals with RAW264.7. Briefly: Cytotoxicity against IFN-gamma/LPS-stimulated mouse RAW264.7 cells assessed as cell viability at 50 uM after 17 to 20 hrs by MTT assay. Type of series: cell-based. The settings on record: raw264.7, 50 µM. In short, it runs like this:
as §1

The mark [8] stands for this setting: Mus musculus, RAW264.7, read-out: IC50.

Regarding `O=C(/C=C/c1ccc(F)cc1)/C=C/c1ccc(F)cc1`, the IC50 result was “Not Active” in series [1] (raw264.7), “Not Active” in series [2], “Not Active” in series [3] and greater than 250 µM in series [4] (read-out: IC50).
On to `COc1cc(/C=C/C(=O)CC(=O)/C=C/c2ccc(O)c(OC)c2)ccc1O` [CURCUMIN], for which the IC50 was 20.4 µM in series [1] (setting [8]), greater than 500 µM in series [2] (read-out: IC50), 110 µM in series [3] (read-out: IC50) and “Not Active” in series [4].
Regarding `CC1(C)N([O])C(c2ccccc2)=[N+]([O-])C1(C)C`, the 50% inhibitory concentration (IC50) in series [2] (read-out: IC50) turned out to be 0.57 µM.
Take `O=c1c(O)c(-c2ccc(O)c(O)c2)oc2cc(O)cc(O)c12` [QUERCETIN]: the IC50 result in series [2] was “Not Active”; in series [3] (read-out: IC50), 41.8 µM.
`COC(=O)[C@@H](N)CCCNC(=N)N[N+](=O)[O-]` [L-NAME]: in series [1] (setting [8]), the half-inhibitory concentration (IC50) turned out to be 27.1 µM.
Take `O=C(/C=C/c1ccc(O)cc1)/C=C/c1ccc(O)cc1`: the concentration for half-maximal inhibition (IC50) entry was “Not Active” in series [1] (raw264.7), greater than 500 µM in series [2] (read-out: IC50), greater than 500 µM in series [3] (read-out: IC50) and 79 µM in series [4] (read-out: IC50). The Activity result in series [5] is given as “Toxic”.
Take `COc1cc(/C=C/C(=O)/C=C/c2ccc(O)c(OC)c2)ccc1O`: the IC50 entry in series [1] (raw264.7) is “Not Active”; in series [2] (read-out: IC50), greater than 500 µM; in series [3] (read-out: IC50), 257 µM; in series [4] (read-out: IC50), greater than 250 µM.
With `COc1ccc(/C=C/C(=O)/C=C/c2ccc(OC)cc2F)c(F)c1`, the IC50 in series [1] (setting [8]) was 33.1 µM; in series [2], “Not Active”; in series [3], “Not Active”; in series [4] (read-out: IC50) it was greater than 250 µM.
For the compound `O=C(/C=C/c1ccccc1O)/C=C/c1ccccc1O`, the IC50 was 10.2 µM in series [1] (setting [8]), greater than 500 µM in series [2] (read-out: IC50), greater than 500 µM in series [3] (read-out: IC50) and “Not Active” in series [4]. For the same compound, the Activity entry in series [6] and in series [7] was “Toxic” throughout.
On to `COc1ccc(OC)c(/C=C/C(=O)/C=C/c2cc(OC)ccc2OC)c1`, for which the IC50 in series [1] (setting [8]) was 13.6 µM; in series [2], “Not Active”; in series [3], “Not Active”; in series [4], “Not Active”. For the same compound, the Activity entry in series [7] was “Toxic”.
